bIAP act – bovine intestinal alkaline phosphatase activators, primary screen, biochemical, bovine IAP, CDP-star luminescence. alkaline phosphatase, intestinal [Bos taurus]. purified bovine IAP, 30 min; stronger effect = higher value; fold of DMSO-control signal, blank-subtracted. activation factor at 20 µM. hit rate 0.17% among 200,000;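 active = activation factor of 2 or more at 20 µM, a signal rise over negative controls twice the positive control's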
mIAP block – inhibitors of mouse IAP, primary screen, biochemical, luminescence, uHTS | purified mouse IAP, CDP-Star luminescence, 30 min | AID 2806, 2010 | inhibition, % at 10 µM | intestinal alkaline phosphatase [Mus musculus] | hit rate 0.2% among 330,000;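 active = inhibition of at least 40% at 10 µM in the primary screen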;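 note: plate controls were DMSO with enzyme for no effect and no enzyme wells for full effect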
hIAP activ – human IAP activators, primary screen, biochemical, luminescence, uHTS | AID 2524, 2010 | Intestinal-type alkaline phosphatase (Homo sapiens), P09923 | purified human IAP, CDP-Star luminescence, 30 min; stronger effect = higher value; 1 = vehicle-only enzyme, 0 = enzyme-free background | hit rate 0.16% among 330,000 | activation factor at 10 µM;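 active = activation factor of the enzyme at least 2-fold when tested at 20 µM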
Target sequence (P09923 whole entry, looked up): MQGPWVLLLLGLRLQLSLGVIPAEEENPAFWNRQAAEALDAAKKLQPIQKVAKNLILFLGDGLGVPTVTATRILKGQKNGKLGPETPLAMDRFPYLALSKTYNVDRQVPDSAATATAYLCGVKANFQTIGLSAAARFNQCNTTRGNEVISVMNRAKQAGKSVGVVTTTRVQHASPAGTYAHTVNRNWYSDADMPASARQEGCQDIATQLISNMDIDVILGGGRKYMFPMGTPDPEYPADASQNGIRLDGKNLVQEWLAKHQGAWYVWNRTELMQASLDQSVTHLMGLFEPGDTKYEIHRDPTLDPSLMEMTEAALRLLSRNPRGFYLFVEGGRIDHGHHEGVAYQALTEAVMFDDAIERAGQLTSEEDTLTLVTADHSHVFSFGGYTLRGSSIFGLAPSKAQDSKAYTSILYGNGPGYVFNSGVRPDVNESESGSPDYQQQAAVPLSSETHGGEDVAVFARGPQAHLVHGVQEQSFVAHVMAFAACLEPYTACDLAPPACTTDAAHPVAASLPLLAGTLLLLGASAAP
hIAP block – human IAP inhibitors, primary screen, biochemical, luminescence, uHTS | Intestinal-type alkaline phosphatase (Homo sapiens), P09923 | purified IAP, CDP-Star luminescence, 30 min | inhibition, % at 10 µM | hit rate 0.12% among 330,000;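 active = inhibition reaching a set limit with compound at 10 µM in the primary screen, cut at about 35% in these data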;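 note: plate controls were DMSO wells with enzyme for no effect and no-enzyme buffer wells for full effect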
mIAP activ – activators of mouse IAP, primary screen, biochemical, luminescence, uHTS; activation factor at 10 µM; muIAP, CDP-Star luminescence, 30 min; stronger effect = higher value; 1 = vehicle-only enzyme signal, 0 = enzyme-free wells; hit rate 0.24% among 330,000;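 active = activation factor of at least 2 at 20 µM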
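System: mouse IAP enzyme. Reagent: CDP-Star chemiluminescent phosphatase substrate. Benchmarks: DMSO wells, no-enzyme wells. Times: 30 min enzyme-substrate-compound incubation at room temperature. Detection: luminescence from enzymatic CDP-Star hydrolysis. Doses: test compounds delivered from DMSO solution.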
bIAP inhibitor – bovine intestinal alkaline phosphatase inhibitors, primary screen, selectivity assay for TNAP inhibitor project, biochemical, bovine IAP, CDP-star luminescence | alkaline phosphatase, intestinal [Bos taurus] | purified bovine IAP, 30 min | inhibition, % at 20 µM | 190,000 tested, under 10 active;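 active = over 50% inhibition of intestinal alkaline phosphatase at 20 µM in the single-dose screen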
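test system = bovine IAP enzyme | medium = DEA buffer 100 mM, pH 9.8, with MgCl2 1.0 mM, ZnCl2 0.02 mM | detection = luminescence | dosing = single compound dose of 20 µM, 2% DMSO final | incubation = 30 min reaction at room temperature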
mIAP inh confirm – inhibitors of mouse IAP, confirmation, biochemical, luminescence, single concentration | shares compounds with mIAP block | purified mouse IAP, CDP-Star luminescence, 30 min | inhibition, % at 10 µM | hit rate 4.7% among 11,000;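 active = inhibition of at least 40% at 10 µM in either of the two replicates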;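 note: plate controls were DMSO wells with enzyme for no effect and buffer wells lacking enzyme for full effect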
Active calls of the source: *; i = inactive; . = no result given. Shown are actives, neighbours in structure and some others; about 0.72% of the full set was active somewhere.

SMILES	bIAP act	mIAP block	hIAP activ	hIAP block	mIAP activ	bIAP inhibitor	mIAP inh confirm
COc1ccc2[nH]c3c(c2c1)CCN1C(=O)C(CC(=O)NCc2ccc(OC)c(OC)c2)C[C@H](C(=O)N2CCCCC2)[C@@]31CCc1ccccc1 (stereo not given in full)	.	-13	.	.	1.1	.	.
Cc1cc(C)c(NC(=O)CSCc2c(C)noc2C)c(Cl)c1	.	1	0.97	3	0.99	.	.
CC(C)(C)c1ccc(NC(=O)NC2CCCc3ccccc32)cc1 (stereo not given)	.	i	1.4	-42	6.2*	.	-253
COC(=O)CCC(=O)Nc1ccc(Cl)c(Cl)c1	0.8	3	0.92	8	0.97	16	.
CC(O)c1cccc(NC(=O)Nc2cccc(NC(=O)Nc3cccc(C(C)O)c3)c2)c1 (stereo not given)	.	-152	1.2	-19	2.5*	.	-89
CCCCc1ccc(/C(C)=N/Nc2cc(N3CCOCC3)nc(C)n2)cc1	.	1	0.9	10	0.99	.	.
COc1ccc(N=C2NC(=O)/C(=C\C=C\c3ccco3)S2)cc1	0.9	35	0.94	6	0.65	14	.
CCN1/C(=C/c2ccc3cc(C)ccc3[n+]2CC)Sc2cc(C)c(C)cc21	0.3	17	0.68	32	0.83	.	.
C#CCOCCOCCOCCNc1nc(N2CCN(C(=O)CCCCCCCCCCNC(=O)Cn3cc(CCCCCN)nn3)CC2)nc(N2CCN(C(=O)CCCCCCCCCCNC(=O)[C@H]([C@@H](C)CC)n3cc(CCCCCN)nn3)CC2)n1	.	-308	0.83	17	4.1*	.	-267
O=C(CNC(=S)N(CCCN1CCOCC1)Cc1cccs1)NC1CC1	1	17	1.2	-20	0.83	5	.
CC(NC(=O)Nc1ccc(Cl)cc1)c1ccc2c(c1)OCO2 (stereo not given)	.	-184	1.1	-14	2.8*	.	-153
CCCCC(=O)NC(=S)NNC(=O)CCc1ccccc1	.	13	1.6	-59	0.87	.	.
OC(COCCOc1ccc(Br)cc1)CN1CCN(Cc2ccccc2)CC1 (stereo not given)	0.9	11	0.95	4	0.89	6	.
O=C(NC1CCCCC1)Oc1cc2oc(=O)sc2cc1Br	.	60*	0.98	2	0.4	.	81*
Cc1ccc(NC(=O)CN(C)S(=O)(=O)c2ccc3[nH]c(=O)oc3c2)c(C)c1	.	63*	0.94	6	0.37	.	88*
CCOC(=O)Cc1nnc2c(Nc3ccc(Cl)cc3)nc3nonc3n12	0.9	25	0.82	18	0.75	5	37*
O=C(Cn1c(COc2ccccc2)nc2ccccc21)Nc1cccc(Cl)c1	1.2	-6	0.99	1	1.1	-19	.
COCc1c(C(=O)N/N=C/c2cccc3ccccc23)nnn1-c1nonc1N	1.1	-7	1	-1	1.1	-6	.
CCCCNC(=O)Nc1ccc2c(c1)N(C)C(=O)c1ccccc1S2	.	-172	1.4	-45	2.7*	.	-124
NS(=O)(=O)c1ccc(N=Nc2c[nH]c(=O)c(O)c2)cc1	.	68*	1.1	-12	0.32	.	81*
CC1(C)C(=O)N(c2ccccc2Cl)C(=O)c2ccccc21	.	-10	1	0	1.1	.	.
Cc1ccc(C(C)NC(=S)NCc2ccc(F)cc2)cc1C (stereo not given)	.	-94	0.9	10	1.9	.	.
O=C1NC(=Nc2ccc3ccccc3c2)S/C1=C/c1ccco1	1.1	56*	1.1	-8	0.43	-6	57*
O=c1oc(/C=C/c2ccco2)nc2sc3c(c12)CCC3	0.9	63*	1.1	-10	0.37	14	62*

Assay outcomes: PubChem BioAssay, Sanford-Burnham Center for Chemical Genomics
